Measurements from ChEMBL document CHEMBL5724801, “EUbOPEN Chemogenomics Library - Multiplex” (2024).
“And” between values parts separate entries of the source, which are not always exact repeats. Identical values can stand only once.

System: Fibroblast
Assay: Multiplex assay against human fibroblast
Assay type: toxicity, cell-based
In short: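 With compound added, live cells were imaged on a CQ1 microscope at 37°C and 5% CO2; staining with Hoechst33342, BioTracker Green Microtubule Cytoskeleton Dye, MitoTracker Red and Annexin V Alexa Fluor 680 had been done at seeding. The CellPathfinder machine-learning gating scheme split cells into Hoechst high-intensity objects or normal cells, normal cells into healthy, pyknosed or fragmented nuclei, and pyknosed cells into mitotic or apoptotic. The tubulin, mitochondrial-mass and membrane-permeability phenotypes are per cents of healthy-nucleus cells.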

[1] = 12 h, 1 µM, compound concentration 1 uM
[2] = 12 h, 10 µM, compound concentration 10 uM
[3] = 24 h, 1 µM, compound concentration 1 uM
[4] = 24 h, 10 µM, compound concentration 10 uM
[5] = 48 h, 1 µM, compound concentration 1 uM
[6] = 48 h, 10 µM, compound concentration 10 uM

CC(C)C[C@H](CO)Nc1nc(S[C@@H](C)c2ccccc2)nc2nc(N)sc12 [AZD-8797]
Population Apoptotic (%) [1]: 25% and 31% | Population Fragmented Nuclei (%) [1]: 23% and 22% | Population Healthy Nuclei (%) [1]: 62% and 55% | Population Hoechst High Intensity Objects (%) [1]: 1% and 4% | Population Mitochondria Different-Phenotype (%) [1]: 3% and 6% | Population Mitotic Cells (%) [1]: 75% and 68% | Population Normal (%) [1]: 98% and 95% | Population Pyknosed Nuclei (%) [1]: 13% and 21% | Population Tubulin-Different-Phenotype (%) [1]: 23% and 46% | Total Cell Count [1]: 146 and 92 | Population Apoptotic (%) [2]: 38% and 36% | Population Fragmented Nuclei (%) [2]: 18% and 36% | Population Healthy Nuclei (%) [2]: 64% and 41% | Population Hoechst High Intensity Objects (%) [2]: 3% and 5% | Population Membrane Permeable-Phenotype (%) [2]: 0% and 10% | Population Mitotic Cells (%) [2]: 61% and 64% | Population Normal (%) [2]: 96% and 94% | Population Pyknosed Nuclei (%) [2]: 17% and 21% | Population Tubulin-Different-Phenotype (%) [2]: 46% and 66% | Total Cell Count [2]: 156 and 122 | Population Apoptotic (%) [3]: 44% and 31% | Population Fragmented Nuclei (%) [3]: 15% and 29% | Population Healthy Nuclei (%) [3]: 69% and 54% | Population Hoechst High Intensity Objects (%) [3]: 1% and 0% | Population Mitochondria Different-Phenotype (%) [3]: 1% and 3% | Population Mitotic Cells (%) [3]: 55% and 68% | Population Normal (%) [3]: 98% and 99% | Population Pyknosed Nuclei (%) [3]: 14% and 15% | Population Tubulin-Different-Phenotype (%) [3]: 24% and 46% | Total Cell Count [3]: 124 and 103 | Population Apoptotic (%) [4]: 57% and 33% | Population Fragmented Nuclei (%) [4]: 21% and 42% | Population Healthy Nuclei (%) [4]: 66% and 38% | Population Hoechst High Intensity Objects (%) [4]: 1% and 2% | Population Membrane Permeable-Phenotype (%) [4]: 0% and 8% | Population Mitochondria Different-Phenotype (%) [4]: 15% and 25% | Population Mitotic Cells (%) [4]: 42% and 66% | Population Normal (%) [4]: 98% and 97% | Population Pyknosed Nuclei (%) [4]: 12% and 19% | Population Tubulin-Different-Phenotype (%) [4]: 38% and 85% | Total Cell Count [4]: 168 and 126 | Population Apoptotic (%) [5]: 50% and 47% | Population Fragmented Nuclei (%) [5]: 25% and 30% | Population Healthy Nuclei (%) [5]: 60% and 48% | Population Hoechst High Intensity Objects (%) [5]: 1% and 4% | Population Membrane Permeable-Phenotype (%) [5]: 1% and 4% | Population Mitochondria Different-Phenotype (%) [5]: 1% and 4% | Population Mitotic Cells (%) [5]: 50% and 52% | Population Normal (%) [5]: 98% and 95% | Population Pyknosed Nuclei (%) [5]: 13% and 20% | Total Cell Count [5]: 135 and 95 | Population Apoptotic (%) [6]: 60% and 35% | Population Fragmented Nuclei (%) [6]: 25% and 45% | Population Healthy Nuclei (%) [6]: 65% and 40% | Population Hoechst High Intensity Objects (%) [6]: 2% and 1% | Population Membrane Permeable-Phenotype (%) [6]: 0% and 12% | Population Mitochondria Different-Phenotype (%) [6]: 13% and 18% | Population Mitotic Cells (%) [6]: 40% and 64% | Population Normal (%) [6]: 97% and 98% | Population Pyknosed Nuclei (%) [6]: 9% and 14% | Population Tubulin-Different-Phenotype (%) [6]: 35% and 89% | Total Cell Count [6]: 168 and 121

CN1[C@@H](CC(=O)c2ccccc2)CCC[C@H]1C[C@H](O)c1ccccc1.Cl [LOBELINE HYDROCHLORIDE]
Population Apoptotic (%) [1]: 11.11% and 18.52% | Population Fragmented Nuclei (%) [1]: 12.29% and 4.19% | Population Healthy Nuclei (%) [1]: 57.54% and 81.68% | Population Hoechst High Intensity Objects (%) [1]: 0% | Population Membrane Permeable-Phenotype (%) [1]: 3.88% and 3.21% | Population Mitochondria Different-Phenotype (%) [1]: 13.59% and 7.05% | Population Mitotic Cells (%) [1]: 88.89% and 81.48% | Population Normal (%) [1]: 100% | Population Pyknosed Nuclei (%) [1]: 30.17% and 14.14% | Population Tubulin-Different-Phenotype (%) [1]: 15.53% and 14.1% | Total Cell Count [1]: 179 and 191 | Population Apoptotic (%) [2]: 16.36% and 11.43% | Population Fragmented Nuclei (%) [2]: 9.48% and 12.07% | Population Healthy Nuclei (%) [2]: 64.45% and 72.84% | Population Hoechst High Intensity Objects (%) [2]: 0% | Population Membrane Permeable-Phenotype (%) [2]: 8.09% and 4.73% | Population Mitochondria Different-Phenotype (%) [2]: 25% and 14.79% | Population Mitotic Cells (%) [2]: 83.64% and 88.57% | Population Normal (%) [2]: 100% | Population Pyknosed Nuclei (%) [2]: 26.07% and 15.09% | Population Tubulin-Different-Phenotype (%) [2]: 35.29% and 43.2% | Total Cell Count [2]: 211 and 232 | Population Fragmented Nuclei (%) [3]: 8.95% and 0.5% | Population Healthy Nuclei (%) [3]: 64.21% and 85.07% | Population Hoechst High Intensity Objects (%) [3]: 0% | Population Membrane Permeable-Phenotype (%) [3]: 3.28% and 3.51% | Population Mitochondria Different-Phenotype (%) [3]: 11.48% and 7.02% | Population Mitotic Cells (%) [3]: 96.08% and 82.76% | Population Normal (%) [3]: 100% | Population Pyknosed Nuclei (%) [3]: 26.84% and 14.43% | Population Tubulin-Different-Phenotype (%) [3]: 28.69% and 18.13% | Total Cell Count [3]: 190 and 201 | Population Fragmented Nuclei (%) [4]: 9.69% and 11.42% | Population Healthy Nuclei (%) [4]: 75.77% and 77.95% | Population Hoechst High Intensity Objects (%) [4]: 0% | Population Membrane Permeable-Phenotype (%) [4]: 2.33% and 2.02% | Population Mitochondria Different-Phenotype (%) [4]: 22.09% and 12.12% | Population Mitotic Cells (%) [4]: 93.94% and 66.67% | Population Normal (%) [4]: 100% | Population Pyknosed Nuclei (%) [4]: 14.54% and 10.63% | Population Tubulin-Different-Phenotype (%) [4]: 43.02% and 41.41% | Total Cell Count [4]: 227 and 254 | Population Apoptotic (%) [5]: 23.08% and 23.53% | Population Fragmented Nuclei (%) [5]: 9.22% and 3.83% | Population Healthy Nuclei (%) [5]: 84.47% and 88.04% | Population Hoechst High Intensity Objects (%) [5]: 0% | Population Membrane Permeable-Phenotype (%) [5]: 1.15% and 1.63% | Population Mitochondria Different-Phenotype (%) [5]: 8.62% and 3.26% | Population Mitotic Cells (%) [5]: 76.92% and 76.47% | Population Normal (%) [5]: 100% | Population Pyknosed Nuclei (%) [5]: 6.31% and 8.13% | Population Tubulin-Different-Phenotype (%) [5]: 9.2% and 7.07% | Total Cell Count [5]: 206 and 209 | Population Apoptotic (%) [6]: 30.77% and 35.71% | Population Fragmented Nuclei (%) [6]: 10.79% and 10.97% | Population Healthy Nuclei (%) [6]: 83.82% and 83.12% | Population Hoechst High Intensity Objects (%) [6]: 0% | Population Membrane Permeable-Phenotype (%) [6]: 1.98% and 6.09% | Population Mitochondria Different-Phenotype (%) [6]: 11.39% and 5.58% | Population Mitotic Cells (%) [6]: 69.23% and 64.29% | Population Normal (%) [6]: 100% | Population Pyknosed Nuclei (%) [6]: 5.39% and 5.91% | Population Tubulin-Different-Phenotype (%) [6]: 12.38% and 25.89% | Total Cell Count [6]: 241 and 237
